Reference: ChEMBL document CHEMBL4689842, “EUbOPEN Chemogenomics Library wave 1” (2021)
Several values for one entry are separate records, joined by “and”; a condition that tells them apart may be missing. Equal values may be shown once.

Test system: Fibroblast
Assay: Multiplex assay against human fibroblast
Assay type: toxicity, cell-based
Summary of the method: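 Cells stained live at seeding with Hoechst33342, BioTracker Green Microtubule Cytoskeleton Dye, MitoTracker Red and Annexin V Alexa Fluor 680 were imaged on a CQ1 microscope at 37°C and 5% CO2 after compound addition. Their classification by CellPathfinder machine-learning gating ran from Hoechst high-intensity objects versus normal cells, to healthy, pyknosed or fragmented nuclei among normal cells, to mitotic or apoptotic among pyknosed cells. Tubulin, mitochondrial-mass and membrane-permeability phenotypes are per cents of healthy-nucleus cells.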

[1] = 12 h, 1 µM, compound concentration 1 uM, replicate 1
[2] = 12 h, 1 µM, compound concentration 1 uM, replicate 2
[3] = 12 h, 10 µM, compound concentration 10 uM, replicate 1
[4] = 12 h, 10 µM, compound concentration 10 uM, replicate 2
[5] = 24 h, 1 µM, compound concentration 1 uM, replicate 1
[6] = 24 h, 1 µM, compound concentration 1 uM, replicate 2
[7] = 24 h, 10 µM, compound concentration 10 uM, replicate 1
[8] = 24 h, 10 µM, compound concentration 10 uM, replicate 2
[9] = 48 h, 10 µM, compound concentration 10 uM, replicate 1
[10] = 48 h, 10 µM, compound concentration 10 uM, replicate 2

C=CC(=O)Nc1cccc(Sc2nc(Nc3ccc(N4CCN(C)CC4)cc3)ncc2Cl)c1
Population Apoptotic (%) [1]: 35% | Population Fragmented Nuclei (%) [1]: 28% | Population Healthy Nuclei (%) [1]: 17% | Population Hoechst High Intensity Objects (%) [1]: 13% | Population Membrane Permeable-Phenotype (%) [1]: 5% | Population Mitochondria Different-Phenotype (%) [1]: 50% | Population Mitotic Cells (%) [1]: 65% | Population Normal (%) [1]: 86% | Population Pyknosed Nuclei (%) [1]: 53% | Population Tubulin-Different-Phenotype (%) [1]: 50% | Total Cell Count [1]: 130 | Population Apoptotic (%) [2]: 69% | Population Fragmented Nuclei (%) [2]: 48% | Population Healthy Nuclei (%) [2]: 6% | Population Hoechst High Intensity Objects (%) [2]: 20% | Population Membrane Permeable-Phenotype (%) [2]: 0% | Population Mitochondria Different-Phenotype (%) [2]: 33% | Population Mitotic Cells (%) [2]: 30% | Population Normal (%) [2]: 79% | Population Pyknosed Nuclei (%) [2]: 46% | Population Tubulin-Different-Phenotype (%) [2]: 66% | Total Cell Count [2]: 63 | Population Apoptotic (%) [3]: 79% | Population Fragmented Nuclei (%) [3]: 34% | Population Healthy Nuclei (%) [3]: 49% | Population Hoechst High Intensity Objects (%) [3]: 15% | Population Membrane Permeable-Phenotype (%) [3]: 6% | Population Mitochondria Different-Phenotype (%) [3]: 5% | Population Mitotic Cells (%) [3]: 20% | Population Normal (%) [3]: 84% | Population Pyknosed Nuclei (%) [3]: 15% | Population Tubulin-Different-Phenotype (%) [3]: 9% | Total Cell Count [3]: 290 | Population Apoptotic (%) [4]: 100% | Population Fragmented Nuclei (%) [4]: 62% | Population Healthy Nuclei (%) [4]: 36% | Population Hoechst High Intensity Objects (%) [4]: 33% | Population Membrane Permeable-Phenotype (%) [4]: 7% | Population Mitochondria Different-Phenotype (%) [4]: 7% | Population Mitotic Cells (%) [4]: 0% | Population Normal (%) [4]: 66% | Population Pyknosed Nuclei (%) [4]: 1% | Population Tubulin-Different-Phenotype (%) [4]: 25% | Total Cell Count [4]: 116 | Population Apoptotic (%) [5]: 74% | Population Fragmented Nuclei (%) [5]: 53% | Population Healthy Nuclei (%) [5]: 6% | Population Hoechst High Intensity Objects (%) [5]: 7% | Population Mitochondria Different-Phenotype (%) [5]: 57% | Population Mitotic Cells (%) [5]: 25% | Population Normal (%) [5]: 92% | Population Pyknosed Nuclei (%) [5]: 40% | Population Tubulin-Different-Phenotype (%) [5]: 71% | Total Cell Count [5]: 126 | Population Apoptotic (%) [6]: 90% | Population Fragmented Nuclei (%) [6]: 70% | Population Healthy Nuclei (%) [6]: 5% | Population Hoechst High Intensity Objects (%) [6]: 23% | Population Membrane Permeable-Phenotype (%) [6]: 0% | Population Mitochondria Different-Phenotype (%) [6]: 0% | Population Mitotic Cells (%) [6]: 10% | Population Normal (%) [6]: 76% | Population Pyknosed Nuclei (%) [6]: 25% | Population Tubulin-Different-Phenotype (%) [6]: 50% | Total Cell Count [6]: 52 | Population Apoptotic (%) [7]: 80% | Population Fragmented Nuclei (%) [7]: 34% | Population Healthy Nuclei (%) [7]: 50% | Population Hoechst High Intensity Objects (%) [7]: 17% | Population Membrane Permeable-Phenotype (%) [7]: 5% | Population Mitochondria Different-Phenotype (%) [7]: 5% | Population Mitotic Cells (%) [7]: 20% | Population Normal (%) [7]: 82% | Population Pyknosed Nuclei (%) [7]: 14% | Population Tubulin-Different-Phenotype (%) [7]: 11% | Total Cell Count [7]: 285 | Population Apoptotic (%) [8]: 0% | Population Fragmented Nuclei (%) [8]: 65% | Population Healthy Nuclei (%) [8]: 34% | Population Hoechst High Intensity Objects (%) [8]: 34% | Population Membrane Permeable-Phenotype (%) [8]: 20% | Population Mitochondria Different-Phenotype (%) [8]: 4% | Population Mitotic Cells (%) [8]: 0% | Population Normal (%) [8]: 65% | Population Pyknosed Nuclei (%) [8]: 0% | Population Tubulin-Different-Phenotype (%) [8]: 16% | Total Cell Count [8]: 111

CCOC(=O)Nc1cc(-c2ccc(C)c(NS(C)(=O)=O)c2)nn2c(C)nnc12
Population Apoptotic (%) [1]: 75% | Population Fragmented Nuclei (%) [1]: 30% | Population Healthy Nuclei (%) [1]: 44% | Population Hoechst High Intensity Objects (%) [1]: 9% | Population Membrane Permeable-Phenotype (%) [1]: 9% | Population Mitochondria Different-Phenotype (%) [1]: 9% | Population Mitotic Cells (%) [1]: 24% | Population Normal (%) [1]: 90% | Population Pyknosed Nuclei (%) [1]: 24% | Population Tubulin-Different-Phenotype (%) [1]: 10% | Total Cell Count [1]: 184 | Population Apoptotic (%) [2]: 60% | Population Fragmented Nuclei (%) [2]: 55% | Population Healthy Nuclei (%) [2]: 34% | Population Hoechst High Intensity Objects (%) [2]: 35% | Population Membrane Permeable-Phenotype (%) [2]: 16% | Population Mitochondria Different-Phenotype (%) [2]: 16% | Population Mitotic Cells (%) [2]: 40% | Population Normal (%) [2]: 64% | Population Pyknosed Nuclei (%) [2]: 9% | Population Tubulin-Different-Phenotype (%) [2]: 11% | Total Cell Count [2]: 81 | Population Apoptotic (%) [3]: 70% and 66% | Population Fragmented Nuclei (%) [3]: 30% and 28% | Population Healthy Nuclei (%) [3]: 45% and 56% | Population Hoechst High Intensity Objects (%) [3]: 15% and 13% | Population Mitochondria Different-Phenotype (%) [3]: 9% and 14% | Population Mitotic Cells (%) [3]: 29% and 33% | Population Normal (%) [3]: 84% and 86% | Population Pyknosed Nuclei (%) [3]: 23% and 15% | Total Cell Count [3]: 84 and 231 | Population Apoptotic (%) [4]: 50% and 40% | Population Healthy Nuclei (%) [4]: 86% | Population Membrane Permeable-Phenotype (%) [4]: 9% and 0% | Population Mitotic Cells (%) [4]: 50% and 60% | Population Normal (%) [4]: 77% and 97% | Population Pyknosed Nuclei (%) [4]: 2% and 5% | Total Cell Count [4]: 88 and 101 | Population Apoptotic (%) [5]: 61% | Population Fragmented Nuclei (%) [5]: 31% | Population Healthy Nuclei (%) [5]: 55% | Population Hoechst High Intensity Objects (%) [5]: 12% | Population Membrane Permeable-Phenotype (%) [5]: 12% | Population Mitochondria Different-Phenotype (%) [5]: 2% | Population Mitotic Cells (%) [5]: 38% | Population Normal (%) [5]: 87% | Population Pyknosed Nuclei (%) [5]: 12% | Population Tubulin-Different-Phenotype (%) [5]: 2% | Total Cell Count [5]: 186 | Population Apoptotic (%) [6]: 50% | Population Fragmented Nuclei (%) [6]: 48% | Population Healthy Nuclei (%) [6]: 42% | Population Hoechst High Intensity Objects (%) [6]: 31% | Population Membrane Permeable-Phenotype (%) [6]: 26% | Population Mitochondria Different-Phenotype (%) [6]: 5% | Population Mitotic Cells (%) [6]: 50% | Population Normal (%) [6]: 68% | Population Pyknosed Nuclei (%) [6]: 8% | Population Tubulin-Different-Phenotype (%) [6]: 15% | Total Cell Count [6]: 66 | Population Apoptotic (%) [7]: 60% and 56% | Population Fragmented Nuclei (%) [7]: 22% and 18% | Population Healthy Nuclei (%) [7]: 47% and 66% | Population Hoechst High Intensity Objects (%) [7]: 6% and 12% | Population Membrane Permeable-Phenotype (%) [7]: 22% and 8% | Population Mitochondria Different-Phenotype (%) [7]: 6% and 4% | Population Mitotic Cells (%) [7]: 39% and 43% | Population Normal (%) [7]: 94% and 88% | Population Pyknosed Nuclei (%) [7]: 29% and 15% | Total Cell Count [7]: 100 and 225 | Population Healthy Nuclei (%) [8]: 46% and 90% | Population Membrane Permeable-Phenotype (%) [8]: 3% and 0% | Population Mitochondria Different-Phenotype (%) [8]: 10% and 16% | Population Mitotic Cells (%) [8]: 100% and 71% | Population Normal (%) [8]: 71% and 97% | Total Cell Count [8]: 88 and 137 | Population Apoptotic (%) [9]: 54% | Population Fragmented Nuclei (%) [9]: 30% | Population Healthy Nuclei (%) [9]: 56% | Population Hoechst High Intensity Objects (%) [9]: 16% | Population Membrane Permeable-Phenotype (%) [9]: 16% | Population Mitochondria Different-Phenotype (%) [9]: 0% | Population Mitotic Cells (%) [9]: 45% | Population Normal (%) [9]: 83% | Population Pyknosed Nuclei (%) [9]: 12% | Population Tubulin-Different-Phenotype (%) [9]: 8% | Total Cell Count [9]: 105 | Population Apoptotic (%) [10]: 100% | Population Fragmented Nuclei (%) [10]: 18% | Population Healthy Nuclei (%) [10]: 80% | Population Hoechst High Intensity Objects (%) [10]: 10% | Population Membrane Permeable-Phenotype (%) [10]: 2% | Population Mitochondria Different-Phenotype (%) [10]: 1% | Population Mitotic Cells (%) [10]: 0% | Population Normal (%) [10]: 89% | Population Pyknosed Nuclei (%) [10]: 0% | Population Tubulin-Different-Phenotype (%) [10]: 1% | Total Cell Count [10]: 114
